Among the data in ChEMBL document CHEMBL1123189, “4-Aroyl-1,3-dihydro-2H-imidazol-2-ones: a new class of cardiotonic agents. 2. Effect of 4-pyridoyl substituents and related compounds” (1986) are Equieffective dose values, retold here.

Common to all, as to type: functional, Canis lupus familiaris
Test [1] relates to Canis familiaris. In words: Compound was tested for inotropic activity by measuring the concentration required to increase heart rate by 15% in the anesthetized dog after intravenous administration. In outline:
(§1)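 Anesthetized dogs, one compound per animal, stabilized at least 30 min after surgery. Contractile force from a Walton-Brodie strain gauge arch sutured to the left ventricle, heart rate from lead II EKG, aortic pressure via femoral cannula. Readings at 5- to 10-min intervals before and after iv injection of at least three doses, with return to baseline between doses. Equieffective doses extrapolated from dose-response curves; means with 95% confidence intervals.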

The test system of test [2] is Canis familiaris. The test can be described thus: Compound was tested for inotropic activity by measuring the concentration required to mean blood pressure by 20% in the anesthetized dog after intravenous administration. In outline: as §1
For test [3], the system named is Canis familiaris. The test can be described thus: Compound was tested for inotropic activity by measuring the concentration required to increase cardiac contractile force by 30% in the anesthetized dog after intravenous administration. In outline:
as §1

Take `CCc1[nH]c(O)nc1C(=O)c1cc[n+]([O-])cc1`: the Equieffective dose with Canis familiaris [1], in the test on Canis familiaris [2] and in the test with Canis familiaris [3] was greater than 1 mg/kg each time.

As for `CCc1[nH]c(O)nc1C(=O)c1cccnc1Cl`, the Equieffective dose was greater than 3 mg/kg with Canis familiaris [1], greater than 3 mg/kg with Canis familiaris [2] and 0.31 mg/kg with Canis familiaris [3].

As for `Cc1[nH]c(O)nc1C(=O)c1ccncc1`, the figures for the Equieffective dose with Canis familiaris [1], in the test on Canis familiaris [2] and in the test on Canis familiaris [3] were 3.37 mg/kg, 2.58 mg/kg and 0.13 mg/kg, respectively.

In the case of `CCCc1[nH]c(O)nc1C(=O)c1ccncc1`, the Equieffective dose with Canis familiaris [1] was 3.38 mg/kg; in the test on Canis familiaris [2] it was greater than 3 mg/kg; in the test on Canis familiaris [3], 1.7 mg/kg.

For the compound `CCc1[nH]c(O)nc1C(=O)c1cccnc1`, the Equieffective dose in the test on Canis familiaris [1] was greater than 3 mg/kg; with Canis familiaris [2], greater than 3 mg/kg; with Canis familiaris [3] it was 0.22 mg/kg.

As for `Cc1[nH]c(O)nc1C(=O)c1cccnc1Cl`, the values for the Equieffective dose in the test on Canis familiaris [1], with Canis familiaris [2] and with Canis familiaris [3] were 5.1 mg/kg, greater than 10 mg/kg and 0.47 mg/kg, respectively.

Regarding `Cc1[nH]c(O)nc1C(=O)c1ccccn1`, the Equieffective dose amounted to 3.29 mg/kg in the test with Canis familiaris [1], 1.91 mg/kg in the test on Canis familiaris [2] and 1.57 mg/kg with Canis familiaris [3].

For the compound `Cc1[nH]c(O)nc1C(=O)c1cccnc1`, the results for the Equieffective dose in the test with Canis familiaris [1], in the test on Canis familiaris [2] and in the test on Canis familiaris [3] were greater than 3 mg/kg, greater than 3 mg/kg and 0.64 mg/kg, respectively.

Regarding `CCc1[nH]c(O)nc1C(=O)c1cnccc1Cl`, the Equieffective dose worked out at 11.8 mg/kg with Canis familiaris [1], 7.03 mg/kg with Canis familiaris [2] and 0.56 mg/kg in the test with Canis familiaris [3].

Consider `CCc1[nH]c(=O)[nH]c1C(=O)c1ccncc1` [PIROXIMONE], for which the Equieffective dose with Canis familiaris [1] stood at 0.42 mg/kg; with Canis familiaris [2] it was 1.7 mg/kg; in the test with Canis familiaris [3], 0.07 mg/kg.

As for `CCc1[nH]c(O)nc1C(=O)c1ccccn1`, the Equieffective dose in the test on Canis familiaris [1] was 0.83 mg/kg; with Canis familiaris [2], greater than 3 mg/kg; with Canis familiaris [3] it was 0.2 mg/kg.
